Measurements collected from several papers.

CSc1ccc(-c2nc3ccc(C)cc3n2Cc2ccccc2)cc1 — IC50 (human Rhabdomyosarcoma cell; cell growth or viability; MTT): 31.7 µM
COc1ccccc1NCCCNCC(O)COc1cccc2[nH]c3ccccc3c12 (stereo not shown) — IC50 (NCI-H1299; cell growth or viability; CCK-8; 72 h): 8.9 µM
COc1cc(/C=C/C(=O)/C=C(O)/C=C/c2ccncc2)ccc1O — IC50 (CHO-K1; cell growth or viability; SRB; 72 h): 17.7 µM
c1ccc2[nH]c(-c3ccc4c(c3)OCO4)nc2c1 — IC50 (human Rhabdomyosarcoma cell; cell growth or viability; MTT; 48 h): > 100 µM
COc1ccccc1/C=C/CNCC(O)COc1ccc2[nH]ccc2c1 (stereo not shown) — IC50 (NCI-H1299; cell growth or viability; CCK-8; 72 h): 25.3 µM
COc1ccc(-c2nc3ccccc3n2Cc2ccccc2)cc1OC — IC50 (human Rhabdomyosarcoma cell; cell growth or viability; MTT): 18.4 µM
CCSC(=O)c1ncn2c(=O)n(C)nnc12 — IC50 (D54; cell growth or viability; resazurin; 7 days): 8 µM
Cc1ccc2nc(-c3ccc([N+](=O)[O-])cc3)n(Cc3ccccc3)c2c1 — IC50 (human Rhabdomyosarcoma cell; cell growth or viability; MTT): 8.45 µM
COc1cc2c(Oc3ccc(NC(=O)C4(C(=O)Nc5ccc(F)cc5)CC4)cc3F)ccnc2cc1OCCCN1CCOCC1 — IC50 (Rh30; cell growth or viability; 72 h): 0.6 µM
COc1cccc2c1C(=O)c1c(O)c3c(c(O)c1C2=O)C[C@@](O)(C(=O)CO)C[C@@H]3O[C@H]1C[C@H](N)[C@H](O)[C@H](C)O1 — IC50 (CHO-K1; cell growth or viability; MTT; 72 h): 1.4 µM
C=CCn1c(-c2ccc(OC)c(OC)c2)nc2ccccc21 — IC50 (human Rhabdomyosarcoma cell; cell growth or viability; MTT): 50.4 µM
Cn1c(-c2nnc(NC(=O)c3cc4c([nH]c5ccccc54)c(-c4ccccc4)n3)s2)cc2ccccc21 — IC50 (HL-60; cell growth or viability; MTT; 72 h): 33.2 µM
COc1ccccc1/C=C/CNCC(O)COc1ccc(C2CCCCC2)cc1 (stereo not shown) — IC50 (NCI-H1299; cell growth or viability; CCK-8; 72 h): 29.5 µM
Brc1ccc(Nc2nc(NCCc3ccccc3)nc(NCCc3ccccc3)n2)cc1 — IC50 (SK-BR-3; cell growth or viability; SRB; 72 h): 25.3 µM
Cc1cc(Nc2ncc(Cl)c(Nc3ccccc3S(=O)(=O)C(C)C)n2)c(OC(C)C)cc1C1CCNCC1 — IC50 (Rh30; cell growth or viability; 72 h): 0.64 µM
COc1ccccc1/C=C/CNCC(O)COc1cccc2ccccc12 (stereo not shown) — IC50 (NCI-H1299; cell growth or viability; CCK-8; 72 h): 19.8 µM
CC(C)CNC(=C\C(=O)/C=C/c1cccnc1)/C=C/c1cccnc1 — IC50 (CHO-K1; cell growth or viability; SRB; 72 h): 28.6 µM
COc1ccccc1OCCNC(=O)COc1cccc2[nH]c3ccccc3c12 — IC50 (NCI-H1299; cell growth or viability; CCK-8; 72 h): > 100 µM
COc1cccc2c1C(=O)c1c(O)c3c(c(O)c1C2=O)C[C@@](O)(C(=O)CO)C[C@@H]3O[C@H]1C[C@H](N)[C@H](O)[C@H](C)O1 — IC50 (CHO-K1; cell growth or viability; SRB; 72 h): 2.4 µM
O=C(/C=C(O)/C=C/c1ccc[nH]1)/C=C/c1ccc[nH]1 — IC50 (CHO-K1; cell growth or viability; SRB; 72 h): 11.7 µM
CC(=O)O[C@@]12CO[C@@H]1C[C@H](O)[C@@]1(C)C(=O)[C@H](O)C3=C(C)[C@@H](OC(=O)[C@H](O)[C@@H](NC(=O)OC(C)(C)C)c4ccccc4)C[C@@](O)([C@@H](OC(=O)c4ccccc4)[C@H]21)C3(C)C — IC50 (MDA-MB-436; cell growth or viability; ATP luminescence; 72 h): 0.0037 µM
O=C(/C=C(O)/C=C/c1cccnc1)/C=C/c1cccnc1 — IC50 (CHO-K1; cell growth or viability; MTT; 72 h): 7.2 µM
CCN(CC)C(=O)c1ncn2c(=O)n(C)nnc12 — IC50 (D54; cell growth or viability; resazurin; 7 days): 13 µM
O=C(/C=C(O)/C=C/c1c[nH]c2ccccc12)/C=C/c1c[nH]c2ccccc12 — IC50 (CHO-K1; cell growth or viability; MTT; 72 h): 7.9 µM
COc1ccccc1OCCN(C)CC(O)COc1cccc2[nH]c3ccccc3c12 (stereo not shown) — IC50 (NCI-H1299; cell growth or viability; CCK-8; 72 h): 39.5 µM
CCOc1cc(-c2nc3ccccc3[nH]2)ccc1O — IC50 (human Rhabdomyosarcoma cell; cell growth or viability; MTT; 48 h): 29.4 µM
O=C(/C=C(O)/C=C/c1ccccn1)/C=C/c1c[nH]c2ccccc12 — IC50 (CHO-K1; cell growth or viability; MTT; 72 h): 22.3 µM
CN(C)c1ccc(-c2nc3ccccn3c2NC(C)(C)C)cc1 — IC50 (Vero; cell growth or viability; MTT; 48 h): 87 µM
c1ccc2[nH]c(-c3ccncc3)nc2c1 — IC50 (human Rhabdomyosarcoma cell; cell growth or viability; MTT; 48 h): 31.2 µM
COc1ccccc1/C=C/CNCC(O)COc1ccncc1 (stereo not shown) — IC50 (NCI-H1299; cell growth or viability; CCK-8; 72 h): 34.1 µM
O=C(Cn1ccnc1[N+](=O)[O-])NCc1ccccc1 — IC50 (RAW264.7; cell growth or viability; MTT): > 240 µM
O=C(/C=C(/C=C/c1cccnc1)NCCCO)/C=C/c1cccnc1 — IC50 (CHO-K1; cell growth or viability; MTT; 72 h): > 75 µM
COc1cc(Nc2nccc(-c3cnn4nc(OC)ccc34)n2)cc(C(F)(F)F)c1 — IC50 (SNU-840; cell growth or viability; ATP luminescence): 0.37 µM
O=C(/C=C(/C=C/c1cccnc1)NCCO)/C=C/c1cccnc1 — IC50 (CHO-K1; cell growth or viability; SRB; 72 h): > 75 µM
Cc1ccc(C(=O)Nc2ccc(Oc3cc4cnn(C)c4cc3-c3cn[nH]c3)c(F)c2)c(=O)n1-c1ccc(F)cc1 — IC50 (MKN-45; cell growth or viability; ATP luminescence): 0.028 µM
O=C(/C=C(O)/C=C/c1ccncc1)/C=C/c1c[nH]c2ccccc12 — IC50 (CHO-K1; cell growth or viability; MTT; 72 h): 42.9 µM
O=C(O)Cc1ccccc1Nc1c(Cl)cccc1Cl — IC50 (RAW264.7; reactive oxygen species; inhibitor; LPS-stimulated): 50.1 µM
COc1cc(/C=C/C(=O)/C=C(O)/C=C/c2c[nH]c3ccccc23)ccc1O — IC50 (CHO-K1; cell growth or viability; SRB; 72 h): 23.3 µM
O=C1C=C(/C=C/c2cccnc2)N(CCCO)C(c2cccnc2)C1 (stereo not shown) — IC50 (CHO-K1; cell growth or viability; MTT; 72 h): > 75 µM
Cc1ncn2c(=O)n(C)nnc12 — IC50 (D54; cell growth or viability; resazurin; 7 days): 6 µM
O=C(/C=C(O)/C=C/c1cccs1)/C=C/c1c[nH]c2ccccc12 — IC50 (CHO-K1; cell growth or viability; SRB; 72 h): 11.1 µM
CCCNc1nc(NCCC)nc(Nc2ccc(Br)cc2)n1 — IC50 (SK-BR-3; cell growth or viability; SRB; 72 h): 22.5 µM
COc1cc(/C=C/C(=O)CC(=O)/C=C/c2ccc(O)c(OC)c2)ccc1O — IC50 (CHO-K1; cell growth or viability; SRB; 72 h): 38.8 µM
COc1ccc(-c2nc3ccccc3[nH]2)cc1O — IC50 (human Rhabdomyosarcoma cell; cell growth or viability; MTT; 48 h): 53.1 µM
O=C(/C=C(O)/C=C/c1ccc2ccccc2n1)/C=C/c1c[nH]c2ccccc12 — IC50 (CHO-K1; cell growth or viability; MTT; 72 h): 41.6 µM
CC(C)C[C@H](NC(=O)[C@H](Cc1ccccc1)NC(=O)c1cnccn1)B(O)O — IC50 (NCI-H1437; cell growth or viability; ATP luminescence): 0.013 µM
